The source made the active and inactive calls. The calls are words filed in the database; no cut-off is given here.
Experiments:
[1] = system: Mus musculus; assay: Antidepressant-like activity in Swiss mouse assessed as reduction in immobility time at 30 mg/kg, ip administered as single dose for 30 mins prior to testing measured for last 4 mins of 6 mins test by tail suspension test; type: functional, organism-based
[2] = Solubility of the compound in pH 7.4 sodium phosphate buffer at >100 uM; type: physicochemical
[3] = system: SH-SY5Y; assay: Cytotoxicity against human SH-SY5Y cells assessed as reduction in cell viability at 5 to 10 uM measured after 24 hrs by MTS assay; type: cell-based
How it was run: (§1)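 SH-SY5Y human neuroblastoma cells grown in Advanced DMEM with 10% FBS at 37 °C, 5% CO2, and switched to serum-depleted medium before treatment. Compounds (20 mM DMSO stocks) were applied at 5, 10 or 50 μM for 24 h. Viability read by MTS assay.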

[4] = Cytotoxicity against human SH-SY5Y cells assessed as cell viability at 50 uM measured after 24 hrs by MTS assay relative to control; type: cell-based; details: read-out: Activity; how it was run: as §1
[5] = system: SH-SY5Y; assay: Neuroprotective activity against 6-OHDA-induced toxicity in human SH-SY5Y cells assessed as LDH release at 5 uM pretreated for 30 mins followed by 6-OHDA challenge and measured after 24 hrs by cytotox-onetm homogeneous membrane integrity assay (reference value: 135%); type: functional
[6] = target: T1, Amine oxidase [flavin-containing] A (Homo sapiens, UniProt P21397); details: 20 min
T1 sequence (P21397 whole entry): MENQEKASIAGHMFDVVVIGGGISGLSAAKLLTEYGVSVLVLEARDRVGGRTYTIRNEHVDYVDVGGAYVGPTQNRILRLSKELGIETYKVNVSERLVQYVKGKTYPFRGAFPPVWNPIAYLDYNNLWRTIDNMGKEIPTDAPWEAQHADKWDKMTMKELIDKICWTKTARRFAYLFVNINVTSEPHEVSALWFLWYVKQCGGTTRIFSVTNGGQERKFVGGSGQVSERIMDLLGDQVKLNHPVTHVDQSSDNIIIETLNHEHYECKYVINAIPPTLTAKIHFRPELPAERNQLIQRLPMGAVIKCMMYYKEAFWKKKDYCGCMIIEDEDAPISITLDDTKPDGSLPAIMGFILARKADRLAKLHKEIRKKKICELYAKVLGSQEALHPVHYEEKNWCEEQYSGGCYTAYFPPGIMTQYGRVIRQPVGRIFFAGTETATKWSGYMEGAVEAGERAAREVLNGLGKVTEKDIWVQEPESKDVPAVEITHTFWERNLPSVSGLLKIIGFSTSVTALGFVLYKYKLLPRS

[7] = system: Mus musculus; assay: Antianxiety activity in Swiss mouse assessed as increase in open arm entries at 1 mg/kg, ip measured after 30 mins and monitored for 5 mins by elevated plus maze test relative to control; type: functional
[8] = system: Mus musculus; assay: Antianxiety activity in Swiss mouse assessed as increase in time spent in open arm entries at 1 mg/kg, ip measured after 30 mins and monitored for 5 mins by elevated plus maze test relative to control; type: functional
[9] = Photoisomerization of the compound in D2O incubated for 7 days under sunlight by NMR analysis
[10] = system: Mus musculus; assay: Ex vivo inhibition of MAOB in ip dosed Swiss mouse brain homogenates measured after 30 mins using benzylamine as substrate by amplex red reagent-based horseradish peroxidase-coupled fluorescence assay; type: functional
[11] = system: Mus musculus; assay: Reversal of haloperidol-induced catalepsy in Swiss mouse at 0.3 mg/kg, ip pretreated for 15 mins followed by haloperidol challenge and measured up to 90 mins; type: functional, organism-based
[12] = target: T1, Amine oxidase [flavin-containing] A; assay: Irreversible inhibition of recombinant human MAOA expressed in Pichia pastoris at 100 uM measured immediately by UV-vis spectrophotometric analysis relative to control
[13] = Apparent permeability across absorptive direction in Sprague-Dawley rat ileum at 50 uM measured after 20 mins LC-MS/MS analysis; type: ADME, tissue-based
[14] = system: Mus musculus; assay: Antidepressant-like activity in Swiss mouse assessed as reduction in immobility time at 3 to 10 mg/kg, ip administered as single dose for 30 mins prior to testing measured for last 4 mins of 6 mins test by tail suspension test; type: functional, organism-based
[15] = system: Mus musculus; assay: Antianxiety activity in Swiss mouse assessed as number of total arm entries at 10 mg/kg, ip measured after 30 mins and monitored for 5 mins by elevated plus maze test; type: functional
How it was run: (§2)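 Adult male Swiss mice (25–30 g), given hydrochloride salts in 0.9% saline ip 30 min before the elevated plus maze; control mice received saline, with diazepam 1 mg/kg ip as reference. Scored arm entries, open-arm parameters and time in centre. Mice were used once, randomly assigned, and scored by blinded observers between 10:00 and 14:00 h.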

[16] = system: Mus musculus; assay: Antianxiety activity in Swiss mouse assessed as proportion of time spent in centre at 10 mg/kg, ip measured after 30 mins and monitored for 5 mins by elevated plus maze test relative to control; type: functional; how it was run: as §2
[17] = system: Mus musculus; assay: Effect on spontaneous locomotor activity in Swiss mouse assessed as change in number of light beam crossings at 10 mg/kg, ip measured after 30 mins and monitored for 5 mins; type: ADME, organism-based; details: in vivo
[18] = system: SH-SY5Y; assay: Neuroprotective activity against 6-OHDA-induced toxicity in human SH-SY5Y cells assessed as reduction in propidium iodide positive cells at 5 uM pretreated for 30 mins followed by 6-OHDA challenge and measured after 24 hrs by propidium iodide staining-based flow cytometric analysis relative to 6-OHDA; type: functional
How it was run: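 SH-SY5Y cells were grown in Advanced DMEM with 10% FBS at 37 °C, 5% CO2 to 80% confluence, then switched to serum-depleted medium. Compound (5 μM, from a 20 mM DMSO stock) was added 30 min before 6-OHDA (100 μM). After 24 h, PI staining was read by flow cytometry. Runs were n ≥ 2, each in duplicate, with one-way ANOVA and Bonferroni.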

## CN(C)CCCN1c2ccccc2CCc2ccccc21
[1]
  Activity: Active

## C#CCN1CCC(/C=C\c2ccc(Cl)cc2)CC1
[2]
  solubility: Insoluble

## C#CCN1CCC(/C=C/c2ccc(F)cc2)CC1.Cl
[3]
  Activity: Non-Toxic
[4]
  viability at 24 h, 50 µM: > 80%
[5]
  Activity: 76%

## C#CCN1CCC(/C=C/c2ccc(C)cc2)CC1
[6]
  activity at 100 µM: 57.3%

## C#CCN1CCC(CCc2ccc(F)cc2)CC1
[6]
  activity at 100 µM: 76.9%

## C#CCN1CCC(/C=C/c2ccc(C(C)C)cc2)CC1
[2]
  solubility: Insoluble

## CN1C(=O)CN=C(c2ccccc2)c2cc(Cl)ccc21 [DIAZEPAM]
[7]
  fold change (FC): 2.1
[8]
  fold change (FC): 2.4

## C#CCN1CCC(/C=C\c2ccc(C(F)(F)F)cc2)CC1
[6]
  activity at 100 µM: 80.1%

## C#CCN1CCC(CCc2ccc(C(F)(F)F)cc2)CC1 [listing 1 of 2 here]
[9]
  Drug metabolism: Metabolite not detected
[10]
  inhibition: Dose-dependent effect
[11]
  Activity: inactive

## C#CCN1CCC(CCc2ccc(Cl)cc2)CC1
[6]
  activity at 100 µM: 67.7%

## C#CCN(C)CCCOc1ccc(Cl)cc1Cl [CLORGILINE]
[12]
  inhibition at 100 µM: 100%

## C#CCN1CCCC(/C=C/c2cc(F)c(F)cc2F)C1 (racemic)
[6]
  activity at 100 µM: 102%

## C#CCN1CCC(CCc2cc(F)c(F)cc2F)CC1
[6]
  activity at 100 µM: 65.6%

## COCCc1ccc(OCC(O)CNC(C)C)cc1 (stereo unspecified) [METOPROLOL]
[13]
  Papp A→B at 20 min, 50 µM: 14 ×10⁻⁶ cm/s

## C#CCN1CCC(CCc2ccc(C#N)cc2)CC1.Cl
[3]
  Activity: Non-Toxic
[4]
  viability at 24 h, 50 µM: > 80%
[5]
  Activity: 82%

## C#CCN1CCCC(CCc2ccc(F)cc2)C1 (racemic)
[6]
  activity at 100 µM: 93.1%

## C#CCN1CCC(/C=C/c2ccc(Br)cc2)CC1
[6]
  activity at 100 µM: 54.5%

## C#CCN1CCCC(CCc2cc(F)c(F)cc2F)C1 (racemic)
[6]
  activity at 100 µM: 86%

## C#CCN1CCC(/C=C/c2ccc(C#N)cc2)CC1
[2]
  solubility: Insoluble

## C#CCN1CCC(/C=C\c2ccc(F)cc2)CC1.Cl
[3]
  Activity: Non-Toxic
[4]
  viability at 24 h, 50 µM: > 80%
[14]
  Activity: Active
[15]
  Activity: 9.7
[16]
  Activity: 13.4%
[17]
  Activity: Toxic

## C#CCN1CCCC(/C=C/c2ccc(F)cc2)C1 (racemic)
[6]
  activity at 100 µM: 91%

## C#CCN1CCC(/C=C/c2ccc(C(F)(F)F)cc2)CC1 [listing 1 of 2 here]
[9]
  Drug metabolism: Metabolite not detected

## C#CCN1CCC(CCc2ccc(C)cc2)CC1
[6]
  activity at 100 µM: 68.1%

## C#CCN1CCC(/C=C/c2ccc(S(C)(=O)=O)cc2)CC1
[6]
  activity at 100 µM: 68.7%

## C#CCN1CCC(CCc2ccc(C(F)(F)F)cc2)CC1 [listing 2 of 2 here]
[6]
  activity at 100 µM: 62.3%

## C#CCN1CCC(CCc2cccc(C(F)(F)F)c2)CC1
[6]
  activity at 100 µM: 71.6%

## C#CCN1CCC(CCc2ccc(C(N)=O)cc2)CC1
[6]
  activity at 100 µM: 75.1%

## C#CCN1CCC(/C=C\c2ccccc2)CC1.Cl
[3]
  Activity: Non-Toxic
[4]
  viability at 24 h, 50 µM: > 80%
[14]
  Activity: inactive

## C#CCN1CCC(CCc2ccc(C(C)C)cc2)CC1
[2]
  solubility: Insoluble

## C#CCN1CCC(/C=C/c2ccc(OC)cc2)CC1
[6]
  activity at 100 µM: 56.1%

## C#CCN1CCC(CCc2ccc(C(C)C)cc2)CC1.Cl
[3]
  Activity: Non-Toxic
[4]
  viability at 24 h, 50 µM: > 80%
[5]
  Activity: 82%
[18]
  fold change (FC): 0.68

## C#CCN1CCC(CCc2ccc(OC)cc2)CC1
[6]
  activity at 100 µM: 62.2%

## C#CCN1CCC(/C=C/c2ccc(C(N)=O)cc2)CC1
[6]
  activity at 100 µM: 64.8%

## C#CCN1CCC(/C=C\c2ccc(S(C)(=O)=O)cc2)CC1
[6]
  activity at 100 µM: 70.6%

## C#CCN1CCC(CCc2ccc(O)cc2)CC1
[6]
  activity at 100 µM: 67.7%

## C#CCN1CCC(/C=C\c2ccc(C(N)=O)cc2)CC1
[6]
  activity at 100 µM: 89.5%

## C#CCN1CCC(/C=C\c2ccc(C)cc2)CC1
[6]
  activity at 100 µM: 62.2%

## C#CCN1CCC(/C=C/c2ccc(C(F)(F)F)cc2)CC1 [listing 2 of 2 here]
[6]
  activity at 100 µM: 64.9%

## C#CCN1CCC(CCc2ccccc2)CC1
[2]
  solubility: Insoluble

Reference: ChEMBL document CHEMBL4321878, “Stereoselective Activity of 1-Propargyl-4-styrylpiperidine-like Analogues That Can Discriminate between Monoamine Oxidase Isoforms A and B” (J Med Chem, 2020)
